Assay results reported in the EternaBench riboswitch data.

Legend:
MS2 coat protein [1] = assay: apparent Kd, MS2 coat protein; higher = weaker binding; RNA-MaP array; theophylline 2 mM where present
Outline: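 Stalled E. coli RNA polymerase produced the designs on Illumina sequencing-chip clusters. SNAP-549-labelled MS2 coat protein was added from 0.7 or 1.5 nM, doubling to 3 µM, without and then with constant ligand, in 100 mM Tris-HCl pH 7.5, 80 mM KCl, 4 mM MgCl2, BSA, DTT, yeast tRNA and Tween-20. The apparent Kd is the median of filtered per-cluster fits of green signal normalised to red-channel RNA signal and control-cluster median Fmax.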

MS2 coat protein [2] = assay: apparent Kd, MS2 coat protein; higher = weaker binding; RNA-MaP array
Outline: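 Designed RNAs were produced on an Illumina sequencing chip by transcription of sequenced DNA templates. Binding to fluorescently labeled MS2 coat protein (1.5 nM to 3 μM) was measured at room temperature with or without input ligand. The apparent Kd is the median of per-cluster binding-curve fits. Designs were excluded when measured on fewer than 10 clusters.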

[3] = designed as: OFF switch for theophylline, no ligand
[4] = ligand present: theophylline, designed as: OFF switch for theophylline
[5] = designed as: ON switch for theophylline, no ligand
[6] = ligand present: theophylline, designed as: ON switch for theophylline
[7] = designed as: ON switch for flavin mononucleotide, no ligand
[8] = ligand present: flavin mononucleotide, designed as: ON switch for flavin mononucleotide
[9] = designed as: OFF switch for flavin mononucleotide, no ligand
[10] = ligand present: flavin mononucleotide, designed as: OFF switch for flavin mononucleotide

Sequence | apparent Kd (MS2 coat protein [1]; [3]) | apparent Kd (MS2 coat protein [1]; [4]) | apparent Kd (MS2 coat protein [1]; [5]) | apparent Kd (MS2 coat protein [1]; [6]) | further results
AACAUGAGGACGGAUACCAGUCACAUGAGGAUCACCCAUGUACAUGAGGAUCACCCAUGUGGCCCUUGGCAGCCGCAUGUGAUCA | 327 nM | 473 nM | – | – | –
GAUCCUCGUACGGAUACCAGCGACUAACAUGAGGAUCACCCAUGUGAUAAAGAAAAUAUUUGCCCUUGGCAGCCGAAUAGAUAGU | – | – | 72.7 nM | 34.9 nM | –
UGGCAGCACCUCAUGUGCUGCCAAGGUGAUACCAGCAUCGAAAGAUGCCCUUGGCAGCACCAACAUGAGGAUCACCCAUGUAAUA | – | – | 165 nM | 152 nM | –
UCAUAUUAGUGAGAUGUAAGGUAUCAUGAUACCAGUAGAUAAUUAUACCCUUGGCAGCAUAACAUGAGGAUCACCCAUGUACAUG | 25.6 nM | 23.3 nM | – | – | –
AUACCUAAUGUUACAUUUUCCUUUUCAGAUACCAGACUUUACGUUGUCCCUUGGCAGCUGUAUCACAUGAGGAUCACCCAUGUUG | – | – | 16.6 nM | 16.9 nM | –
AGUGUUAUAACUGAUACCAGACUUGCGCUUAAACAUGAGGAUCACCCAUGUAAAAUGGUUGUCCCUUGGCAGCAGAAAAUACACA | – | – | 74.1 nM | 21.6 nM | –
ACGUCCGGGUUAAUCGUGGGCAUGGUCGAUACCAGUAUUUUAAUCUACCCUUGGCAGCGACAUGAGGAUCACCCAUGUGCGAUGA | 17 nM | 35.5 nM | – | – | –
UCGCAUUGCUCAGAUACCAGACAUGAGGAUCACCCAUGUACCAAGGUACCCGAAAGGAAUGUCCCUUGGCAGCUGAGCAAUGCGU | 9.82 nM | 23.6 nM | – | – | –
CCUGCGUUUCUUUUCUUUCGCAGGAAUGAUACCAGUAGGGAAACCUACCCUUGGCAGCAUGGGACAUGAGGAUCACCCAUGUAAU | – | – | 439 nM | 89.3 nM | –
AUAAGUAAUGUUACGUGUUUUAUUACAGAUACCAGACUAUACGUUGUCCCUUGGCAGCUGAAUUACAUGAGGAUCACCCAUGUUG | 15.1 nM | 17.3 nM | – | – | –
AUGUUUGUGUGAGAUACCAGUGAGGCCACAUGAGGAUCACCCAUGUCCCUCACUCCGGCCCACCCUUGGCAGCUCUUAUAGAAAA | 10 nM | 59.6 nM | – | – | –
ACAUGAGGAUCACCCAUGUUCCUCGCCGAUACCAGUGAAGAAGAACGCCCUUGGCAGCGGAAAGAGUAUUUUGGAGAUGAGGUAC | 80.1 nM | 129 nM | – | – | –
ACGAUACGACAUGAGGAUCACCCAUGUGAUACCAGCGUGGAAACACGCCCUUGGCAGCACAAAUACUCCAAUAACGUAUCGAAAA | 260 nM | 240 nM | – | – | –
GCACCAGGUACGGAUACCAGCUGCCACAGUUACAUGAGGAUCACCCAUGUGAUAAAGUGUAGCCCUUGGCAGCUGUACCUGGUGC | – | – | 114 nM | 14.3 nM | –
ACGUCACGUUUACUCGUGGUUUCGUUCGAUACCAGUAGCGAGAGUUACCCUUGGCAGCGACAUGAGGAUCACCCAUGUACGAAGA | 13.1 nM | 27.2 nM | – | – | –
CGGUUUGUGAUGGAUACCAGCAGAGAAAAUGUUUAUCCUAACAUGAGGAUCACCCAUGUAUGCCCUUGGCAGCUGUUGUGGGCUG | 64.8 nM | 62.1 nM | – | – | –
AAAUAAAUAACUGAUACCAGUGGACUGACAUGAGGAUCACCCAUGUUGGGUUUUGUUGUCCACCCUUGGCAGCGGGCAUAUAAAA | 24.8 nM | 66.9 nM | – | – | –
GAACAUGAGGAUCACCCAUGUGAGAAUGAUACCAGUAGAAGAAGAUGCCCUUGGCAGCGUGCGUGAGGAUCACCCAUGUAGGAGG | 24.2 nM | 27.9 nM | – | – | –
CAUUAUGUAACUGAUACCAGUGUACUGACAUGAGGAUCACCCAUGUUGGGUUUUGUUGUACACCCUUGGCAGCAGAAUCAUAAUG | 63.5 nM | – | – | – | –
GCACCAGGUACGGAUACCAGCUGCUCGAGAUACAUGAGGAUCACCCAUGUGACCUGGUUUAGCCCUUGGCAGCUGUACCUGGUGC | – | – | 15.8 nM | 9.98 nM | –
AAUAACAUGAGGAUCACCCAUGUAAAAGAUACCAGAGUGAUGAUCCUCCCUUGGCAGCUUAAACGCUAUUGAUUACAAUAGCGAA | – | – | 41.5 nM | 144 nM | –
ACAUGAGGAUCACCCAUGUAAUGGCACGAUACCAGCUGAUCCCGUGGCCCUUGGCAGCGUCCGGUGUGGUCCGCCGGGUUGGAGC | – | – | 21 nM | 39.3 nM | –
UUAGAUAUGACAGAUACCAGCGUGUUGUUGAACAUGAGGAUCACCCAUGUAGUGAUCGAGCGCCCUUGGCAGCUGGUGUGUUUGG | – | – | 161 nM | 181 nM | –
AACCGAGGCUAUCCUCUCCGACUAUGUGAUACCAGAAUAAUUUUAUUCCCUUGGCAGCAUGACAUGAGGAUCACCCAUGUCUCUU | – | – | 15.8 nM | 20.7 nM | –
AGCGACAUGCGUGAUACCAGCUACAUGAGGAUCACCCAUGUACGUCAGAAAUGACUGUGUAGCCCUUGGCAGCAUAAUGCAUGUC | 40.9 nM | 70.5 nM | – | – | –

Sequence | apparent Kd (MS2 coat protein [1]; [3]) | apparent Kd (MS2 coat protein [1]; [4]) | apparent Kd (MS2 coat protein [1]; [5]) | apparent Kd (MS2 coat protein [1]; [6]) | further results
ACAUGAGGAUCACCCAUGUGGCGUCUUGAUACCAGACGAGAAGUAGUCCCUUGGCAGCAAAUACAUGAGGAUCACCCAUGUAGGA | 23.9 nM | 37.1 nM | – | – | –
AGCCCUGUGCUAGAUACCAGCUACAUGAGGAUCACCCAUGUGCGUCAGGACUGACUGUGUAGCCCUUGGCAGCUACUCGCAUGUA | 16.2 nM | 30.9 nM | – | – | –
ACACCGAAAGGUGCAUUUUCCUUUUCAGAUACCAGACUUUACGUUGUCCCUUGGCAGCUGUAUCACAUGAGGAUCACCCAUGUUG | – | – | 16.4 nM | 17.6 nM | –
AAGCUGGGUGUAAAAUAAAUAAUCACUGAUACCAGACUAUGAGAUGUCCCUUGGCAGCAGAAACAUGAGGAUCACCCAUGUAAUA | 20.7 nM | 21.5 nM | – | – | –
UUAUCUAUAUUCGAUACCAGUACCCUGGCCGCAAAUCCUAACAUGAGGAUCACCCAUGUGUACCCUUGGCAGCGGGUAUGGGUUU | 23.2 nM | 88.8 nM | – | – | –
UGUAACAUGAGGAUCACCCAUGUGAGUGAUACCAGACUAGUGUUGGUCCCUUGGCAGCACGCUGGACGAAUGUGUAGUCUAUGCG | – | – | 78.3 nM | 83.7 nM | –
AUAUGAUCAUACGAUACCAGAAAUGGUAUUCCUUUAUUUCUUACAUGAGGAUCACCCAUGUUCCCUUGGCAGCGUAUGAUCAUAU | 363 nM | 123 nM | – | – | –
GAAACGUAGGUGGAGCGGUGAAAUGGCGAUACCAGCGUGGAAACACGCCCUUGGCAGCGUUAGAACAUGAGGAUCACCCAUGUUU | 25.2 nM | 112 nM | – | – | –
AGAUCUUUCGAAAGAAGGAUAAUGGCUGAUACCAGAGACGAAAGUCUCCCUUGGCAGCAGUGCCAACAUGAGGAUCACCCAUGUA | – | – | 170 nM | 39.7 nM | –
AUCCUCAAGAAUGAUACCAGACCAAACAUGAGGAUCACCCAUGUAUCAGGCAAUUGUUACGUCCCUUGGCAGCAUGUAAGCCGAC | – | – | 54.9 nM | 60.2 nM | –
UAAAACAUGAGGAUCACCCAUGUAAAAGAUACCAGAGUGAUGAUCCUCCCUUGGCAGCUUAACGCUGAUUGAUUACAAUCAGCGA | – | – | 93.9 nM | 180 nM | –
GGCUGUUGCUCUUUGAAGCGGCAGCGUGAUACCAGAUGUAAGAGCGUCCCUUGGCAGCACGUUUACAUGAGGAUCACCCAUGUCA | – | – | 211 nM | 72.8 nM | –
CACUUCAUGUGAGAUACCAGUGCCUUACAUGAGGAUCACCCAUGUCGUAAUGUGGAGAAGCACCCUUGGCAGCUCGCUUCGAGUG | – | – | 83.9 nM | 71.7 nM | –
UCACAUGAGGAUCACCCAUGUACAGGCGAUACCAGCCGUACAUUGGGCCCUUGGCAGCGCACCGAGACCUUUUAAAGCACUUCGG | – | – | 35.1 nM | 121 nM | –
AUGUUUGUGUGAGAUACCAGUGAGGCCACAUGAGGAUCACCCAUGUCCCUCACUCCGGCCCACCCUUGGCAGCUCUUAUAGUAAA | 9.5 nM | 39.4 nM | – | – | –
UCUAACAUGAGGAUCACCCAUGUGGGUUAUCGAGGACCGGUACGGCCGCCACUCGACCAGUAUAACUGGCUAGAACGUAUUUGAU | – | – | – | – | apparent Kd (MS2 coat protein [2]; designed as: ON switch for tryptophan, no ligand): 34 nM; apparent Kd (MS2 coat protein [2]; ligand present: tryptophan, designed as: ON switch for tryptophan): 26.6 nM
CUGACGUAACAUGAGGAUCACCCAUGUUUGGCGCUAUAGCAACAGGAUAUUCCGCUCACGGAGCUGAAGAAGGGUUACAGUCAC | – | – | – | – | apparent Kd (MS2 coat protein [2]; [7]): 14 nM; apparent Kd (MS2 coat protein [2]; [8]): 8.37 nM
UCACCAUGUCGAAACAUGAGGAUCACCCAUGUGAAUCAUGACAGAAGGUCUAUAGAAUGACGGAAGAAGGAUAUGUCAAUGCGC | – | – | – | – | apparent Kd (MS2 coat protein [2]; [9]): 17.8 nM; apparent Kd (MS2 coat protein [2]; [10]): 17.4 nM
GACAAUAAUUCAACAAUCAAAAUAGUGGGACGAGGACCGGUACGGCCGCCACUCGCUGAAGCACAUGAGGAUCACCCAUGUCUAA | – | – | – | – | apparent Kd (MS2 coat protein [2]; designed as: OFF switch for tryptophan, no ligand): 17.2 nM; apparent Kd (MS2 coat protein [2]; ligand present: tryptophan, designed as: OFF switch for tryptophan): 17.8 nM
AGUUGACCAAGAGGAUAUGCCCUGUCUUUAUGUACAUGCAGAACAUGAGGAUCACCCAUGUGACGGCAGAAGGCUUAGCCGGUG | – | – | – | – | apparent Kd (MS2 coat protein [2]; [9]): 6.77 nM; apparent Kd (MS2 coat protein [2]; [10]): 7.12 nM
GUCGCGUAGCAAGGAUAUGCAAAGAGGAAAACUGCAGAAGGUGCCAUUAAAGGACAUGAGGAUCACCCAUGUGCAUUAUCCACA | – | – | – | – | apparent Kd (MS2 coat protein [2]; [7]): 53.4 nM; apparent Kd (MS2 coat protein [2]; [8]): 30.9 nM
GACUAAUAGGAGAAGGGACAAUCUACAAUCGCGUCAGGAUAUCCGACAUGAGGAUCACCCAUGUAGAGAAGGGCGCAGCCCGGC | – | – | – | – | apparent Kd (MS2 coat protein [2]; [7]): 24.3 nM; apparent Kd (MS2 coat protein [2]; [8]): 18.3 nM
GGGUAACCAGUUAGGAUAUUGAAUAGUUUGAUGUUCAAGAAGGAACAUGAGGAUCACCCAUGUAUGGGACUAGA | – | – | – | – | apparent Kd (MS2 coat protein [2]; [9]): 139 nM; apparent Kd (MS2 coat protein [2]; [10]): 174 nM
CAGUGAGCCAAGAAGGUUGCUGACGAUAGUGGCAAAGGAUAUUGAGGGCGCAAUCAUUUACAUGAGGAUCACCCAUGUUCUUAC | – | – | – | – | apparent Kd (MS2 coat protein [2]; [7]): 35.4 nM; apparent Kd (MS2 coat protein [2]; [8]): 17.5 nM
GCAUACGGAUAGAAGGAACUCUACGAUACGACAUGAGGAUCACCCAUGUAAUAUCAGUUAAACGGUUAGGAUAUAUGGGUAGUC | – | – | – | – | apparent Kd (MS2 coat protein [2]; [7]): 81.6 nM; apparent Kd (MS2 coat protein [2]; [8]): 41.9 nM
